We go through six compounds from ChEMBL document CHEMBL1135761, “Discovery of further pyrrolidine trans-lactams as inhibitors of human neutrophil elastase (HNE) with potential as development candidates and the crystal structure of HNE complexed with an inhibitor (GW475151)” (J Med Chem, 2002).

What is called half-life is how long it takes for the measured level to halve.

The nature of one data set: Pharmacokinetic parameter Varea in dog was reported in Cassette dosage. Type of data set: ADME, organism-based, Canis lupus familiaris. As to conditions: in vivo, read-out: Varea. In a few lines:
(§1)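 Dog cassette: the set of compounds was given intravenously into the femoral vein to a beagle dog at 0.2 mg/kg body weight per compound. Jugular blood was sampled from 5 min to 24 h postdose. Plasma was prepared by solid phase extraction, then analysed by HPLC with single ion monitoring MS using 0.1% formic acid in water:methanol (70:30).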
In the case of `CC(C)C1C(=O)N(S(C)(=O)=O)C2CCN(C(=O)c3csc(CN4CCCC4)n3)C12` (configuration not stated), the Vd stood at 4.8 L/kg.
Same read-out and setting: the result for `CC(C)C1C(=O)N(S(C)(=O)=O)C2CCN(C(=O)c3ccc(CNC4CC4)cc3)C12` (configuration not stated) reads 4.3 L/kg; that for `CC(C)[C@@H]1C(=O)N(S(C)(=O)=O)[C@@H]2CCN(C(=O)c3ccc(CCN4CCCCC4)cc3)[C@H]21`, 6.6 L/kg.
Turning to `CC(C)[C@@H]1C(=O)N(S(C)(=O)=O)[C@@H]2CCN(C(=O)c3ccc(CN(C)C(C)C)c(Br)c3)[C@H]21`, the Vd came out at 4.4 L/kg.
The same measure, in the same setting: the result for `CC(C)[C@@H]1C(=O)N(S(C)(=O)=O)[C@@H]2CCN(C(=O)/C=C/CNC3CC3)[C@H]21` reads 2.5 L/kg; that for `CC(C)C1C(=O)N(S(C)(=O)=O)C2CCN(C(=O)c3ccc(CNC4CC4)nc3)C12` (configuration not stated), 2.9 L/kg.

The next data set in a line: Pharmacokinetic parameter clearance in dog was reported in Discrete dosage. As to conditions: plasma, read-out: Clp. Type of data set: ADME, organism-based, Canis lupus familiaris.
`CC(C)C1C(=O)N(S(C)(=O)=O)C2CCN(C(=O)c3ccc(CNC4CC4)cc3)C12` (configuration not stated): the clearance worked out at 94 mL/min/kg.
On the same count and under the same terms, the value for `CC(C)[C@@H]1C(=O)N(S(C)(=O)=O)[C@@H]2CCN(C(=O)c3ccc(CCN4CCCCC4)cc3)[C@H]21` was 220 mL/min/kg; that for `CC(C)[C@@H]1C(=O)N(S(C)(=O)=O)[C@@H]2CCN(C(=O)/C=C/CNC3CC3)[C@H]21` was 40 mL/min/kg.

The nature of the next data set: Half life time in dog was reported in cassette dosage. The class given is ADME, organism-based, Canis lupus familiaris. The conditions noted are these: in vivo. In a few lines: as §1
Consider `CC(C)C1C(=O)N(S(C)(=O)=O)C2CCN(C(=O)c3csc(CN4CCCC4)n3)C12` (configuration not stated), for which the half-life was 60 min.
On the same count and under the same terms, the result for `CC(C)C1C(=O)N(S(C)(=O)=O)C2CCN(C(=O)c3ccc(CNC4CC4)cc3)C12` (configuration not stated) reads 30 min.
The same measure, in the same setting: the value for `CC(C)[C@@H]1C(=O)N(S(C)(=O)=O)[C@@H]2CCN(C(=O)c3ccc(CCN4CCCCC4)cc3)[C@H]21` was 30 min; that for `CC(C)[C@@H]1C(=O)N(S(C)(=O)=O)[C@@H]2CCN(C(=O)c3ccc(CN(C)C(C)C)c(Br)c3)[C@H]21` was 18 min.
The same measure, in the same setting: the result for `CC(C)[C@@H]1C(=O)N(S(C)(=O)=O)[C@@H]2CCN(C(=O)/C=C/CNC3CC3)[C@H]21` reads 60 min.
The compound `CC(C)C1C(=O)N(S(C)(=O)=O)C2CCN(C(=O)c3ccc(CNC4CC4)nc3)C12` (configuration not stated) showed a half-life of 42 min.

A further data set is described as follows: Half life time in dog was reported in Discrete dosage. Type of data set: ADME, organism-based, Canis lupus familiaris. As to conditions: in vivo.
`CC(C)C1C(=O)N(S(C)(=O)=O)C2CCN(C(=O)c3ccc(CNC4CC4)cc3)C12` (configuration not stated) gave a half-life of 30 min.
The same measure, in the same setting: the value for `CC(C)[C@@H]1C(=O)N(S(C)(=O)=O)[C@@H]2CCN(C(=O)c3ccc(CCN4CCCCC4)cc3)[C@H]21` was 12 min; that for `CC(C)[C@@H]1C(=O)N(S(C)(=O)=O)[C@@H]2CCN(C(=O)/C=C/CNC3CC3)[C@H]21` was 54 min.

The next data set is described as follows: Pharmacokinetic parameter clearance in dog was reported in Cassette dosage. The conditions noted are these: plasma, read-out: Clp. The class given is ADME, organism-based, Canis lupus familiaris. The method, boiled down: as §1
For `CC(C)C1C(=O)N(S(C)(=O)=O)C2CCN(C(=O)c3csc(CN4CCCC4)n3)C12` (configuration not stated), the clearance was found to be 53 mL/min/kg.
`CC(C)C1C(=O)N(S(C)(=O)=O)C2CCN(C(=O)c3ccc(CNC4CC4)cc3)C12` (configuration not stated): the clearance is 97 mL/min/kg.
The same measure, in the same setting: the value for `CC(C)[C@@H]1C(=O)N(S(C)(=O)=O)[C@@H]2CCN(C(=O)c3ccc(CCN4CCCCC4)cc3)[C@H]21` was 161 mL/min/kg; that for `CC(C)[C@@H]1C(=O)N(S(C)(=O)=O)[C@@H]2CCN(C(=O)c3ccc(CN(C)C(C)C)c(Br)c3)[C@H]21` was 176 mL/min/kg.
On the same count and under the same terms, the value for `CC(C)[C@@H]1C(=O)N(S(C)(=O)=O)[C@@H]2CCN(C(=O)/C=C/CNC3CC3)[C@H]21` was 28 mL/min/kg; that for `CC(C)C1C(=O)N(S(C)(=O)=O)C2CCN(C(=O)c3ccc(CNC4CC4)nc3)C12` (configuration not stated) was 46 mL/min/kg.

The next data set is described as follows: Pharmacokinetic parameter Varea in dog was reported in Discrete dosage. The class given is ADME, organism-based, Canis lupus familiaris. As to conditions: in vivo, read-out: Varea.
With `CC(C)C1C(=O)N(S(C)(=O)=O)C2CCN(C(=O)c3ccc(CNC4CC4)cc3)C12` (configuration not stated), the Vd was 3.8 L/kg.
Consider `CC(C)[C@@H]1C(=O)N(S(C)(=O)=O)[C@@H]2CCN(C(=O)c3ccc(CCN4CCCCC4)cc3)[C@H]21`, for which the Vd was found to be 3.8 L/kg.
In the case of `CC(C)[C@@H]1C(=O)N(S(C)(=O)=O)[C@@H]2CCN(C(=O)/C=C/CNC3CC3)[C@H]21`, the Vd stood at 2.9 L/kg.
